Compound activity from PubChem.
iPSC survival up = hiPSC single-cell survival enhancement; ATPlite luminescence; 100% = ROCK inhibitor wells, 0% = DMSO; survival enhancement, % at 20 µM; actives 0.044% (n = 360,000); in the data active = survival enhancement above about 18%;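 note: cells exposed to compounds for 16 hours before the ATP read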
CXCR6 block = CXCR6 (human) receptor inhibition | inhibition, % at 20 µM | O00574 | actives 0.36% (n = 360,000) | CHO-K1 PathHunter CXCR6 beta-arrestin, luminescence; in the data active = inhibition above about 34%, passing the limit was not always enough;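 note: antagonist mode with CXCL16 agonist at 10 nM final; 0% = 10 nM CXCL16 with DMSO and 100% = unstimulated wells without agonist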
EBI2 antag = blocks human EBI2 receptor beta-arrestin signaling. P32249. EBI2 beta-arrestin recruitment, luminescence, 7a,25-OHC stimulated. inhibition, % at 5 µM. actives 0.81% (n = 360,000). AID 651636; in the data active = inhibition above about 38%;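 note: enzyme fragment complementation signal reports receptor beta-arrestin coupling in cells; 0% = agonist plus DMSO wells and 100% = wells without agonist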
APJ agonist = activates the human apelin receptor APJ; AID 2520; CHO-K1 APJ PathHunter beta-arrestin, luminescence; 0% DMSO wells, 100% apelin; actives 0.11% (n = 330,000); activation, % at 20 µM;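 active = activation more than six SD over the plate average, tested at 20 µM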;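 note: 0% = DMSO alone and 100% = apelin-13 at 10 nM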
Target sequence (P35414 whole entry, looked up): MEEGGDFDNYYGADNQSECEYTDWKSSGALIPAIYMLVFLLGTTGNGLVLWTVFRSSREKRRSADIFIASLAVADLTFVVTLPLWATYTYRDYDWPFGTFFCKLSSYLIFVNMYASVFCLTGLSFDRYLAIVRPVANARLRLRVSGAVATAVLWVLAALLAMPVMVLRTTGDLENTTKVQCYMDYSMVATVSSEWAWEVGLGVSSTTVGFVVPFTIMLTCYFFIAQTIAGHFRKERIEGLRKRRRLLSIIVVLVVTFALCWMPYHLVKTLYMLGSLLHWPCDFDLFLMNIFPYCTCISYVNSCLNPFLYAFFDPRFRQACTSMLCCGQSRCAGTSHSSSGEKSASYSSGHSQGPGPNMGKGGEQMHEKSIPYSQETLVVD
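Test system: CHO-K1 APJ beta-arrestin complementation cell line. Amount: cell density 1000 per well. Controls: DMSO negative, 10 nM Apelin-13 positive. Signal: luminescent beta-gal fragment complementation, chemiluminescent substrate. Read-out basis: agonist-driven arrestin binding to APJ. Timing: compound stimulation 90 min at 25 °C, detection 60 min.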
CCR6 antag = antagonists of human CCR6 receptor | AID 493098 | inhibition, % at 20 µM | P51684 | CHO-K1 CCR6 PathHunter beta-arrestin, luminescence, CCL20-stimulated | actives 0.49% (n = 340,000);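 active = compounds whose inhibition of the agonist-driven luminescence signal at 20 µM reaches about 50%, limit read from the data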;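 note: cells stimulated with CCL20 at 14 nM final; plate controls were DMSO with CCL20 for no effect and DMSO without agonist for full effect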
APJ antagonist = antagonists of human APJ apelin receptor. P35414. CHO-K1 APJ beta-arrestin complementation, luminescence. inhibition, % at 20 µM. actives 0.32% (n = 330,000). AID 2521;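 active = inhibition above about 40% at 20 µM, limit read from the data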;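 note: cells challenged with 10 nM apelin-13 agonist together with compound; plate controls were apelin-13 plus DMSO wells for no effect and DMSO wells lacking apelin-13 for full effect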
EBI2 antag conf = EBI2 (human) antagonism, single concentration confirmation; shares compounds with EBI2 antag; EBI2 beta-arrestin luminescence, 7a,25-OHC antagonism; inhibition, % at 5 µM; actives 29% (n = 2,400);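 active = inhibition of at least 50%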
EBI2 agonist = counter-screen for EBI2 antagonists: EBI2 agonist activity; shares compounds with EBI2 antag; EBI2-expressing cells, agonist mode, luminescence, 60 min; 0% vehicle, 100% 7α,25-dihydroxycholesterol control; activation, % at 5 µM; 2,400 tested, under 10 active; AID 652000;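 active = activation of at least 50%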
bGal cs = counter-screen for EBI2 antagonists: E. coli beta-galactosidase inhibition; shares compounds with EBI2 antag; purified beta-galactosidase, luminescent Galacton Star, 15 min; inhibition, % at 5 µM; actives 1% (n = 2,400); AID 652176;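 active = replicate-average signal at least 3 plate SD below neutral wells, shown as high inhibition, flagging enzyme-inhibiting false positives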;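 note: 0% = DMSO wells with enzyme and 100% = wells lacking enzyme; higher means stronger loss of beta-gal luminescence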
* hit, by the source's call; / = not tested or not shown. Shown are actives, neighbours in structure and some others; about 1.5% of the full set was active somewhere.

SMILES	iPSC survival up	CXCR6 block	EBI2 antag	APJ agonist	CCR6 antag	APJ antagonist	EBI2 antag conf	EBI2 agonist	bGal cs
CC(C)C[C@@H](CN1CCC[C@@H]1CN1C(=S)NC[C@@H]1Cc1ccc(O)cc1)N1C[C@H](Cc2ccc(O)cc2)N(CCc2ccccc2)C1=S	-1	1	74*	/	/	/	19	0	-11
CSc1nsc(SCC(=O)Nc2ccccc2C(=O)O)n1	-1	-8	-6	3	-11	-29	/	/	/
COc1ccc(NC(=O)c2ccc(OC(F)F)cc2)cc1Cl	-3	-4	46*	-2	15	6	54*	-1	-11
CCN(CC(=O)Nc1c(F)cccc1F)C(=O)c1ccc2ncsc2c1	0	-4	-11	1	0	16	/	/	/
C[C@H]1CN([C@@H](C)CO)C(=O)c2cccc(NC(=O)Nc3ccc(C(F)(F)F)cc3)c2O[C@@H]1CN(C)C(=O)Nc1ccc(F)cc1	1	-14	26	0	0	-1	/	/	/
O=S(Cc1ccc(Cl)cc1)CC(O)COc1ccc(Cl)cc1 (stereo not drawn)	1	-6	76*	-1	-13	-17	60*	-1	-15
COc1ccc(CCn2c(C)ccc2C)cc1OC	/	/	/	1	/	9	/	/	/
O=C(c1ccc(Br)cc1)N1CCN(Cc2ccccc2)CC1	0	-3	48*	-1	4	12	36	0	5
CC(=O)NC(c1ccc(F)c(F)c1)c1nc(-c2ccncc2)cs1 (stereo not drawn)	0	-6	-7	/	/	/	/	/	/
C(=C\c1ccccc1)/CN1CCN(C(c2cccc3ccccc23)c2nnnn2Cc2ccccc2)CC1 (stereo not drawn)	0	12	64*	/	/	/	31	1	7
COc1ccc(S(=O)(=O)N2CCC(C(=O)NCc3ccncc3)CC2)cc1OC	0	1	2	-1	-10	-8	/	/	/
Cc1nc(SCc2nc3ccccc3[nH]2)c2oc3cc([N+](=O)[O-])ccc3c2n1	2	-7	48*	3	11	-32	59*	0	2
O=c1cc(CSc2ccc(Cl)cc2)nc(-c2ccccc2)[nH]1	0	-9	-5	-1	3	-4	/	/	/
Cc1ccc(C)c(NC(=S)/C(=C(\[O-])c2ccc(OC(F)F)cc2)[n+]2ccccc2)c1	-2	8	-10	-5	12	3	/	/	/
Cn1cc(C(=O)N2CCN(c3cccc(Cl)c3)CC2)c(=O)c2cc(S(=O)(=O)N3CCOCC3)ccc21	0	3	6	-10	13	6	/	/	/
CCc1nc2ccc(C(=O)NCCOc3ccc(OC)cc3)cn2c1N(CC)Cc1cccc(Br)c1	-2	17	74*	/	/	/	48	0	5
Cc1ccc(OCC(O)CNS(=O)(=O)c2ccccc2C(=O)N2CCCCC2)cc1 (stereo not drawn)	1	-8	46*	-6	6	0	7	-1	-13
O=c1c2c3nc4ccccc4nc3n(Cc3ccccc3)c2ncn1Cc1ccco1	9	27	51*	/	20	/	-1	-1	-13
O=C(Nc1nc(-c2ccc(Oc3ccccc3)cc2)cs1)C1=COCCO1	-1	-10	74*	-1	9	7	32	-1	8
COc1ccc(-n2nnnc2C(c2cc3ccccc3o2)N2CCN(C/C=C/c3ccccc3)CC2)cc1 (stereo not drawn)	-1	5	39	/	/	/	/	/	/
COc1cccc2cc(C(=O)N3CCN(c4ccc(C)cc4C)CC3)c(=O)oc12	-1	0	47*	3	-14	14	33	1	8
CCOc1cc(/C=N/NC(=O)c2ccc(NC(=O)C3CC3)cc2)ccc1O	0	-15	4	-4	0	-14	/	/	/
CC(C)c1ccc(CN2CCC(n3nccc3NC(=O)C3CCCC3)CC2)cc1	6	1	-3	/	/	/	/	/	/
Cc1cc2nc(-c3ccc(SCC(=O)Nc4nccs4)nc3)[nH]c2cc1C	-1	-7	55*	/	8	/	45	0	-11
Clc1ccccc1OCc1nnc(-c2ccccc2Br)o1	-2	-8	1	-2	5	7	/	/	/
SMILES	iPSC survival up	CXCR6 block	EBI2 antag	APJ agonist	CCR6 antag	APJ antagonist	EBI2 antag conf	EBI2 agonist	bGal cs
O=C(Nc1cccc(F)c1)N1CCC(c2ccccc2)CC1	-1	-1	67*	-3	13	1	41	0	-9
Cc1ccc(/C=C/C(=O)NCc2cccs2)cc1	2	-4	53*	2	12	-2	44	2	1
O=[N+]([O-])c1c(Nc2ccccc2O)ccc2nonc12	0	2	-4	-4	4	-20	/	/	/
COc1ccc(N2C(=O)CSC2c2ccccc2)cc1 (stereo not drawn)	0	-10	3	-4	7	16	/	/	/
Cc1ccc(NC2=CC(=O)CC(c3ccc(Cl)cc3)C2)cc1 (stereo not drawn)	-1	9	82*	-2	1	1	79*	-1	-8
O=C(Nc1ccc(S(=O)(=O)Nc2cnc3ccccc3n2)cc1)c1ccc([N+](=O)[O-])cc1Cl	0	-10	-21	8	0	-36	/	/	/
CC1(C)OC(=O)C2=C(C[C@@H](CCc3ccccc3)O[C@H]2CCc2cccc(Cl)c2)O1	-1	1	11	/	/	/	/	/	/
CCSc1ncc(Cl)c(C(=O)Nc2ccccc2)n1	4	-4	-6	-2	16	7	/	/	/
CCOc1cc(/C=N/N=C/c2ccc(O)c(OCC)c2)ccc1O	0	-2	3	-4	8	23	/	/	/
O=C1NN(c2ccc(Cl)cc2)C(=O)/C1=C\c1ccc(-c2cccc(C(=O)O)c2)o1	1	20	-9	/	22	/	/	/	/
Cc1cc(C(=O)N/N=C/c2c(C)nn(-c3ccccc3)c2C)n[nH]1	-1	-7	-5	-5	3	-2	/	/	/
CC1CCCCN1C(=S)Nc1ccc(OC(F)F)cc1 (stereo not drawn)	0	14	50*	-1	-3	-9	1	-1	-14
O=S(=O)(c1ccc(NC(=S)NN=C(Cc2ccccc2)Cc2ccccc2)cc1)N1CCOCC1	4	0	46*	1	8	4	-5	2	5
CC(=O)c1c(N2CCCC2)[nH]c(-c2ccccc2)nc1=S	2	17	6	-5	25	19	/	/	/
CCn1cc(S(=O)(=O)NCCc2ccc(F)cc2)cn1	0	-2	0	-8	-7	-2	/	/	/
CCCCC1(C)NC(=O)N(CC(=O)Nc2ccc(Cl)cc2C)C1=O (stereo not drawn)	-3	0	-1	1	14	0	/	/	/
Cc1ccc(/C=C/C(=O)OCC(=O)NCCN2C(=O)CSC2=O)cc1	2	-4	56*	-4	-8	9	58*	2	0
